Shown are actives, neighbours in structure and some others; about 1.5% of the full set was active somewhere.
NR2E3 ag-1: agonists of human NR2E3 nuclear receptor | Q9Y5X4 | CHO-S Gal4-NCOR/VP16-NR2E3 two-hybrid, luciferase | inhibition of corepressor binding, % at 3.98 µM | actives 0.35% (n = 360,000);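 active = inhibition above the mean of all tested compounds plus 3 SD, cut at about 70% in these data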;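 also: 0% = DMSO with NR2E3 transfected cells and 100% = cells lacking NR2E3 construct; higher means lower luciferase signal from less NR2E3 corepressor binding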
PG9 Ab binder: binds the HIV-1 gp120 antibody PG9; actives 0.43% (n = 360,000); TR-FRET gp120-PG9 antibody binding; AID 624416; inhibition, % at 6.7 µM; in the data active = inhibition above about 8.5%
NR2E3 ag-2: activates human photoreceptor nuclear receptor NR2E3. inhibition of corepressor binding, % at 4.78 µM. actives 0.12% (n = 320,000). GST-NR2E3/biotin-RetCOR TR-FRET, 1536-well;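 active = percent inhibition above the cutoff of mean plus 3 SD of all tested compounds, set per screening campaign, cut at about 20% in these data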;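 also: 0% = DMSO wells and 100% = biotin wells as full block of FRET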
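system = GST-tagged NR2E3 plus biotinylated RetCOR corepressor | input = 1.35 nM GST-NR2E3 | also added = 7 nM biotin-RetCOR | schedule = 5 h incubation at 4 °C | measured by = TR-FRET with europium anti-GST and streptavidin-D2, 340 nm excitation | read-out = percent loss of FRET ratio relative to control wells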
NR1D1 modulator: modulates human Rev-erb alpha binding to DNA; Rev-erbα–FITC-DNA binding, fluorescence polarization, 90 min; activity, % at 10 µM; actives 0.79% (n = 370,000); AID 1259318;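 active = activity above about 14%, limit read from the data; passing the limit was not always enough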;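 also: 0% = DMSO wells with 35 nM protein and 100% = DMSO wells with 750 nM protein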
Target sequence (P20393 whole entry, looked up): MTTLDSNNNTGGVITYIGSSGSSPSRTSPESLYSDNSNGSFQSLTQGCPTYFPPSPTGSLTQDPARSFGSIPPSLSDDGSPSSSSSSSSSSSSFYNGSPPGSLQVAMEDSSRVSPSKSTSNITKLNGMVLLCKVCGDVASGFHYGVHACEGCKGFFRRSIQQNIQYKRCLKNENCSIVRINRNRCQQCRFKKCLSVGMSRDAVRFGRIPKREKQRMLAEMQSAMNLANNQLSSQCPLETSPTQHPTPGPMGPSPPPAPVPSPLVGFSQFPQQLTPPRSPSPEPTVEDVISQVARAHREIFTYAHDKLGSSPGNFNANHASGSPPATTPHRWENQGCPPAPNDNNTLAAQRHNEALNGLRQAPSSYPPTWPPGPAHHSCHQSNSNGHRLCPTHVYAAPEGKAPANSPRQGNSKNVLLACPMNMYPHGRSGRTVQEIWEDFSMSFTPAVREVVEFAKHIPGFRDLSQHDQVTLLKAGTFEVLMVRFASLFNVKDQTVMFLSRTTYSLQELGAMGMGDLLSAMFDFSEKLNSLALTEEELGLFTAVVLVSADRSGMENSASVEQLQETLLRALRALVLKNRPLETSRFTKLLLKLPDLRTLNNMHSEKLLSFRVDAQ
PG9 binder conf: PG9 antibody binding, confirmed; TR-FRET PG9 antibody binding, biochemical; actives 90% (n = 1,500); shares compounds with PG9 Ab binder; AID 651571; inhibition, % at 6.7 µM; in the data active = inhibition above about 9%
PGV04 Ab binding: PGV04 control antibody binding, counter-screen; TR-FRET PGV04 antibody-gp120 binding, biochemical; shares compounds with PG9 Ab binder; actives 95% (n = 1,500); inhibition, % at 6.7 µM; AID 651604; in the data active = inhibition above about 9.5%
PG9 bind DR: small molecules binding HIV-1 gp120 antibody PG9 | TR-FRET PG9 antibody-gp120 binding inhibition | AID 651848 | 95 tested, under 10 active | shares compounds with PG9 Ab binder | IC50, µM; in the data active = IC50 below about 10 µM
PGV04 binding DR: PGV04 binding, dose response counter-screen. TR-FRET binding to control antibody PGV04. AID 651937. actives 20% (n = 95). IC50, µM. shares compounds with PG9 Ab binder
PG126 binding DR: binds control antibody PG126 in PG9 counter-screen; actives 20% (n = 95); TR-FRET binding to antibody PG126, counterscreen; IC50, µM; shares compounds with PG9 Ab binder
An asterisk follows results filed as active; · = no result given. Rule as the data show it, unless noted: active = IC50 below about 9 µM; inactive = the rest.

SMILES	NR2E3 ag-1	PG9 Ab binder	NR2E3 ag-2	NR1D1 modulator	PG9 binder conf	PGV04 Ab binding	others
O=C(NCc1ccccn1)C1CCN(S(=O)(=O)N2CCCCC2)CC1	-10	8.6*	1	-4	8	11*
O=C(O)c1cc(-c2cccs2)nc2ccc(F)cc12	-18	4	5	-1	·	·
CCc1c(C(=O)Nc2cc(C)ccc2OC)[nH]c(C)c1C(C)=O	-19	20*	1	-2	19*	24*
COC(=O)[C@]12C[C@H](CC(=O)N3CCCC3)C(=O)N(Cc3cccc4ccccc34)C1=C[C@H](C1CCCC1)O[C@@H]2C	·	·	·	4	·	·
CCOC(=O)C1CCCN(S(=O)(=O)c2ccc(C)cc2)C1 (stereo not given)	14	-2	-3	5	·	·
Cc1ccc(NC(=S)N2CCCCC2)cc1C	-15	0	-1	-8	·	·
CCCCCCC(=O)NC1CCCCN(Cc2ccc(Cl)cc2)C1=O (stereo not given)	·	·	·	-1	·	·
COc1ccccc1-n1cc(-c2ccc(Br)cc2)[nH]c1=S	-23	-1	0	3	·	·
COc1cccc(C(=O)N/N=c2\sc3ccccc3n2C)c1	7	-2	1	-6	·	·
Cc1nnc2c(NCCc3ccccc3)nc3ccccc3n12	-27	11*	4	18	49*	62*
CCc1ccc2c(COC(=O)c3n[nH]c4ccccc34)cc(=O)oc2c1	-52	-1	5	10	·	·
COc1ccc(-c2nnc(NC(=O)c3cccs3)s2)c(OC)c1	-16	0	-3	3	·	·
CC(C)NC(=O)N[C@@H]1C[C@@H]2O[C@@H](CO)CC[C@@H]2O[C@@H]1CCc1ccc(-c2ccccc2F)cc1	·	·	·	6	·	·
CCC(=O)c1cn(CC(=O)Nc2ccc(C)cc2)c2ccccc12	-13	11*	7	16	13*	18*
O=C(c1cc([N+](=O)[O-])ccc1N1CCOCC1)N1CCN(c2ccc([N+](=O)[O-])cc2)CC1	16	18*	1	3	7	7	PG9 bind DR=>67;PGV04 binding DR=>67;PG126 binding DR=>67
CC(C)C(=O)Nc1ncc(Cc2ccccc2Cl)s1	-52	-1	2	-2	·	·
COc1cccc(OCc2nn3c(=O)c(-c4ccccc4)nnc3s2)c1	-33	12*	·	18	19*	35*
Cc1ccccc1NC(=O)CCC(=O)OCC(=O)c1ccc(-c2ccccc2)cc1	-5	13*	-1	0	13*	24*
COc1ccc(OC)c(NC(=O)c2nnn(CCc3ccccc3)c2N)c1	-19	0	4	-4	·	·
C=CCSC1=C(C#N)C(c2ccc(C(C)C)cc2)CC(=O)N1 (stereo not given)	-4	0	3	-3	·	·
COc1ccc(/C(C)=N\NC(=O)c2ccco2)cc1	·	·	·	-4	·	·
COc1cccc(NC(=O)CSc2nc3scc(C)c3c(=O)[nH]2)c1	-14	26*	3	8	29*	43*
Cc1ccc(OCc2ccc(C(=O)Nc3nccs3)o2)cc1	-94	14*	-3	0	15*	21*
O=S(=O)(c1ccccc1)N1CCN(c2cc(-c3ccccc3)nc3ncnn23)CC1	-1	-1	0	17	·	·
COc1ccc(-c2c(Sc3ccccc3)c3cc(-c4ccc(OC)c(F)c4)ccc3n2C)cc1	8	27*	·	3	-13	36*
SMILES	NR2E3 ag-1	PG9 Ab binder	NR2E3 ag-2	NR1D1 modulator	PG9 binder conf	PGV04 Ab binding	others
C[C@H](CO)N1C[C@H](C)[C@@H](CN(C)Cc2ccccc2)Oc2c(NS(=O)(=O)c3ccc(F)cc3)cccc2C1=O	-39	11*	·	-5	31*	47*
COc1cc(CC(=O)Nc2sc3c(c2C(N)=O)CCCC3)cc(OC)c1OC	13	9.3*	2	14	17*	23*
CC(=O)c1ccc(N2CCN(S(=O)(=O)c3cccc(S(=O)(=O)N4CCOCC4)c3)CC2)cc1	-2	16*	3	14	18*	27*
Cc1ccc2c(=O)cc(C(=O)NCc3ccccc3)oc2c1C	-2	-1	2	0	·	·
CC1CCCCC1C(=O)N1CCC(Oc2cccnc2)CC1 (stereo not given)	·	·	·	-5	·	·
COc1ccc(-c2nc3c(C)cc(Br)cn3c2CC2CCCCC2)cc1OC	-25	14*	·	3	22*	27*
CCCCn1nnc(NC(=O)c2sc3cc(Cl)ccc3c2Cl)n1	1	14*	16	-3	26*	36*
COCCn1c(=NC(=O)c2cc(Cl)sc2Cl)sc2cc(S(N)(=O)=O)ccc21	-14	-19	3	15	·	·
CC(C)n1c(=S)[nH]c2scc(-c3cccs3)c2c1=O	19	7	0	-11	·	·
CC(C)CNc1cccc2c1S(=O)(=O)N(Cc1cn(Cc3ccc(F)cc3)nn1)Cc1ccccc1O2	·	·	·	1	·	·
C=CCN1C=C2C(=O)C(C)(OC(=O)c3ccc(OC)cc3)C(=O)C(c3ccco3)=C2C=C1CCCC (stereo not given)	9	9.7*	14	-4	16*	20*
Cc1nn(C)cc1CN(C)C(=O)c1cc(-c2ccccc2)nc2ccc(Br)cc12	-4	13*	13	8	21*	26*
C=CCn1c(SCC(=O)Nc2ccc(-c3nc4ccc(C)cc4s3)cc2)nnc1-c1ccccc1	-165	9.6*	-308	20	13*	27*
O=c1c2c(n3nnnc3n1Cc1ccc(Cl)cc1)-c1ccccc1CC21CCCC1	·	·	·	5	·	·
Oc1c(Cl)cc(Cl)cc1Sc1cc(Cl)cc(Cl)c1O	·	·	3	0	·	·
COc1ccc(-n2nc(C(=O)NCC(=O)Nc3cc(OC)c(OC)c(OC)c3)c3ccccc3c2=O)cc1Cl	-8	0	-2	0	·	·
COC(=O)c1c(NC(=S)Nc2ccc(C(=O)N3CCOCC3)cc2)sc2c1CCC2	21	10*	0	5	5	6
Cc1nc2sccn2c(=O)c1S(=O)(=O)Nc1cccc(Cl)c1C	-13	9.8*	-2	2	16*	16*
OC[C@H]1OC([S-])[C@H](O)[C@@H](O)[C@@H]1O.[Au+] (stereo not given in full)	·	·	·	-30	·	·
